From ChEMBL document CHEMBL1135512 (J Med Chem, 2002)

Columns and labels:
Plasmodium falciparum [1] = assay: In vitro inhibitory activity against multidrug-resistant Plasmodium falciparum W2 Indochina; assay type: functional, organism-based
Method in brief: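 Clone W2 (Indochina), sorbitol-synchronized, was grown in RPMI 1640 with 10% human serum, 25 mM HEPES and 25 mM NaHCO3, at final parasitemia 0.5% and hematocrit 1.5%. The drug was present for 48 h at 37 °C under 10% O2/6% CO2/84% N2. Growth was read as 3H-hypoxanthine uptake (1 μCi/well). IC50 came from nonlinear regression of log-dose/response as the geometric mean with 95% CI.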

[2] = In vitro hemolytic concentration on uninfected erythrocytes.; assay type: functional, Homo sapiens
Method in brief: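 Washed A+ human erythrocytes were held at 1.5% hematocrit in RPMI 1640 with 10% human serum, 25 mM HEPES and 25 mM NaHCO3. Drug (2 mM to 1 μM final, triplicate) was added for 42 h at 37 °C under 10% O2/6% CO2. Released hemoglobin in supernatant was measured with TMB/H2O2 at 455 nm. HC50 is relative to 5% saponin lysis, by nonlinear regression.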

[3] = Dissociation constant (pKa); assay type: physicochemical
Plasmodium falciparum [4] = assay: Accumulation coefficient of chloroquine at 1 um-10 uM of DEEA against Plasmodium falciparum W2;Range is from 14-15; assay type: functional
Method in brief: (§1)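 W2 infected erythrocytes were suspended in RPMI 1640 with 25 mM HEPES and 25 mM NaHCO3 (2% parasitemia, 2% hematocrit). They were mixed over silicone oil with buffer holding [3H]CQ (26 Ci/mmol) plus DEEA at 1 or 10 μM. Incubation was 1 h at 37 °C under 10% O2/6% CO2/84% N2, followed by 1 min centrifugation. Ratio = parasite [3H]CQ (infected minus uninfected cells) / same-volume buffer.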

Plasmodium falciparum [5] = assay: Percent reversal against Plasmodium falciparum W2 at 1 uM DEEA; assay type: functional
[6] = Partition coefficient (logD7.0); assay type: physicochemical; conditions: octanol/water, pH 7
[7] = Partition coefficient (logP); assay type: physicochemical; conditions: octanol/water
[8] = Cytotoxicity against Chinese hamster ovary cells; assay type: cell-based, Cricetulus griseus
Method in brief: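 Cells were then exposed to graded drug concentrations for 48 h at 37 °C, 5% CO2. MTT (1 mg/mL in PBS) was added for 3 h, and formazan was dissolved in DMSO and read at 570/630 nm. IC50 came from nonlinear regression versus drug-free wells.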

Plasmodium falciparum [9] = assay: Accumulation coefficient of chloroquine at 1 uM-10 uM of DEEA against Plasmodium falciparum W2; Range is from 14-56; assay type: functional; method in brief: as §1
Plasmodium falciparum [10] = assay: Concentration required to reduce chloroquine IC50 by 50%; assay type: functional, organism-based
Method in brief: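 Synergy isotopic microtest on sorbitol-synchronized W2 (Indochina) and 3D7 in RPMI 1640 with 10% human serum, HEPES/NaHCO3, parasitemia 0.5%, hematocrit 1.5%. CQ was combined with subinhibitory fixed DEEA concentrations, and 3H-hypoxanthine was added for 48 h at 37 °C under 10% O2/6% CO2/84% N2. Reversal IC50 is the DEEA concentration halving CQ IC50, found by nonlinear regression of log-dose/IC50.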

Plasmodium falciparum [11] = assay: Accumulation coefficient of chloroquine at 1 uM -10 uM of DEEA against Plasmodium falciparum W2; Range is from 15-101; assay type: functional; method in brief: as §1
Plasmodium falciparum [12] = assay: Accumulation coefficient of chloroquine at 1 uM-10 uM of DEEA against Plasmodium falciparum W2; Range is from 16-71; assay type: functional; method in brief: as §1
Plasmodium falciparum [13] = assay: Accumulation coefficient of chloroquine at 1 uM-10 uM of DEEA against Plasmodium falciparum W2; Range is from 19-23; assay type: functional; method in brief: as §1
Plasmodium falciparum [14] = assay: Percent reversal against Plasmodium falciparum W2 at 1 uM DEEA
Plasmodium falciparum [15] = assay: Accumulation coefficient of chloroquine at 1 uM-10 uM of DEEA against Plasmodium falciparum W2; assay type: functional; method in brief: as §1
Plasmodium falciparum [16] = assay: Accumulation coefficient of chloroquine at 1 uM-10 uM of DEEA against Plasmodium falciparum W2; Range is from 61-242; assay type: functional; method in brief: as §1
Plasmodium falciparum [17] = assay: Accumulation coefficient of chloroquine at 1 uM-10 uM of DEEA against Plasmodium falciparum W2; Range is from 62-63; assay type: functional
Plasmodium falciparum [18] = assay: Accumulation coefficient of chloroquine at 1 uM-10 uM of DEEA against Plasmodium falciparum W2; Range is from 50-159; assay type: functional; method in brief: as §1
[19] = pKa of the compound; assay type: physicochemical
Plasmodium falciparum [20] = assay: Accumulation coefficient of chloroquine at 1 uM-10 uM of DEEA against Plasmodium falciparum W2; Range is from 18-16; assay type: functional
Plasmodium falciparum [21] = assay: Accumulation coefficient of chloroquine at 1 uM-10 uM of DEEA against Plasmodium falciparum W2;Range is from 30-32; assay type: functional; method in brief: as §1
Plasmodium falciparum [22] = assay: Accumulation coefficient of chloroquine at 1 uM-10 um of DEEA against Plasmodium falciparum W2;Range is from 112-298; assay type: functional; method in brief: as §1

SMILES	IC50 (Plasmodium falciparum [1]; Plasmodium falciparum) [µM]	HC50 [2] [µM]	pKa [3]	Reversal (Plasmodium falciparum [5]) [%]	logD ([6]; read-out: logD)	logP ([7]; read-out: logP)	Cytotoxicity [8] [µM]	IC50 (Plasmodium falciparum [10]; Plasmodium falciparum) [µM]	further results
CC1C2c3ccccc3C(c3ccccc32)C1C(=O)Nc1ccccn1 (configuration not stated)	302	1827	5.27	0	4.16	4.17	205		Accumulation coefficient (Plasmodium falciparum [4]): 15
CN(C)CC1C2c3ccccc3C(c3ccccc32)C1CO (configuration not stated)	36	>2000	8.86	66	0.96	2.82	> 2000	0.6	Accumulation coefficient (Plasmodium falciparum [9]): 56
CC1C2c3ccccc3C(c3ccccc32)C1C(=O)Nc1ccncc1 (configuration not stated)	833	>2000	5.27	21	3.85	3.85	> 500	1490	Accumulation coefficient (Plasmodium falciparum [11]): 101
CN(C)CCNC1CC2c3ccccc3C1c1ccccc12 (configuration not stated)	8	644	9.48	63	-1.5	3.17	695	0.8	Accumulation coefficient (Plasmodium falciparum [12]): 71
CC1C2c3ccccc3C(c3ccccc32)C1C(=O)/N=C/N(C)C (configuration not stated)	51	>2000		0	3.26	3.26	> 2000	40	Accumulation coefficient (Plasmodium falciparum [13]): 23
CC1C2c3ccccc3C(c3ccccc32)C1C(N)=O (configuration not stated)	41	>2000	-0.89		2.89	2.89	> 2000	20	Reversal (Plasmodium falciparum [14]): 0%; Accumulation coefficient (Plasmodium falciparum [15]): 22
CN(C)CC1=C(CN(C)C)C2c3ccccc3C1c1ccccc12	2.5	>2000	8.66	55	1.26	3.34	920	0.8	Accumulation coefficient (Plasmodium falciparum [16]): 242
CCOC(=O)C1C2c3ccccc3C(c3ccccc32)C1N(C)C (configuration not stated)	34	>2000	7.48	0	3	3.6	> 2000	3.1	Accumulation coefficient (Plasmodium falciparum [17]): 63
NCC1C2c3ccccc3C(c3ccccc32)C1CN (configuration not stated)	8	>2000		7			465	12.5	Accumulation coefficient (Plasmodium falciparum [18]): 159; pKa [19]: 10.1; logD [6]: -3.27; logP [7]: 1.89
CN(C)C1C2c3ccccc3C(c3ccccc32)C1C(=O)O (configuration not stated)	> 50	>2000	8.3	0	0.1	2.7	> 2000	> 100	Accumulation coefficient (Plasmodium falciparum [20]): 18
CN(C)C(=O)C1C2c3ccccc3C(c3ccccc32)C1C(=O)N(C)C (stereo in doubt; 17)		>2000	-1.34	3	1.7	1.7	1558	9	IC50 (Plasmodium falciparum [1]): 12.4 µM; Accumulation coefficient (Plasmodium falciparum [21]): 32
CN(C)CC1C2c3ccccc3C(c3ccccc32)C1CN(C)C (stereo in doubt; 19)				80			> 2000		IC50 (Plasmodium falciparum [1]): 4 µM; Accumulation coefficient (Plasmodium falciparum [22]): 298; IC50 (Plasmodium falciparum [10]): 0.4 µM
